Experimental data as given in ChEMBL document CHEMBL4257452, “A mini-library system to investigate non-essential residues of lipid-phosphatidylserine (PS) binding peptide-peptoid hybrid PPS1” (Medchemcomm, 2017).
Calls of active or inactive are those of the source. The calls are words filed in the database; no cut-off is given here. Starred links: 1 amine or outer side, 2 acyl side, 3 side chain; linkers in the order of their positions; H or OH if unused. Positions of bridges follow the written chain, without caps; N, C: chain ends. Non-standard residues stand in square brackets, D forms with d. Residues, ends and D or L forms follow the SMILES beside them. Chains are numbered I, II in the order given. Gly(N-piperonyl) = O=C(O)CNCc1ccc2c(c1)OCO2; N(4-MeOBn)Gly = COc1ccc(CNCC(=O)O)cc1; X3 = CC(c1ccccc1)N(CC(=O)[*:2])[*:1]; N(4-MeBn)Gly = Cc1ccc(CNCC(=O)O)cc1; N(isopentyl)Gly = CC(C)CCNCC(=O)O; X8 = O=C(CN(CC1CCNCC1)[*:1])[*:2]; Gly(N-(CH2)3OMe) = COCCCNCC(=O)O; NFurfurylGly = O=C(O)CNCc1ccco1

tested on: HCC4017; test: Cytotoxicity against human HCC4017 cells assessed as reduction in cell viability at 20 uM after 24 hrs by MTS assay; format: functional, cell-based
Method in brief: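 HCC4017 cells (RPMI, 5% FBS) and HBEC-3KT normal lung cells (KSFM with recombinant human EGF and bovine pituitary extract) were plated at 10 000 cells/well in triplicate and left to adhere overnight. They were exposed to 1 or 20 μM compound for 24 h. MTS reagent was then added for 2 h and absorbance read at 490 nm. Viability is % of untreated control wells.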

Structure (SMILES) | Activity
COc1ccc(CN(CC(=O)N(CC(=O)NC(CCCCN)C(=O)NC(CCCCN)C(=O)NC(CCSC)C(=O)NCCCCC(NC(=O)C(CCSC)NC(=O)C(CCCCN)NC(=O)C(CCCCN)NC(=O)CN(CC2CCNCC2)C(=O)CN(Cc2ccc(OC)cc2)C(=O)CN(C(=O)CN(Cc2ccc3c(c2)OCO3)C(=O)CNC(C)c2ccccc2)C(C)c2ccccc2)C(N)=O)CC2CCNCC2)C(=O)CN(C(=O)CN(Cc2ccc3c(c2)OCO3)C(=O)CNC(C)c2ccccc2)C(C)c2ccccc2)cc1 (stereo not given) (I: H-[X3][Gly(N-piperonyl)][X3][N(4-MeOBn)Gly][X8]KKMK-NH2 / II: H-[X3][Gly(N-piperonyl)][X3][N(4-MeOBn)Gly][X8]KKM; amide I:9-II:C; configuration not given here) | Active
COc1ccc(CN(CC(=O)N(CC(=O)NC(CCCCN)C(=O)NC(CCCCN)C(=O)NC(CCSC)C(=O)NCCCCC(NC(=O)C(CCSC)NC(=O)C(CCCCN)NC(=O)C(CCCCN)NC(=O)CN(Cc2ccc(C)cc2)C(=O)CN(Cc2ccc(OC)cc2)C(=O)CN(C(=O)CN(Cc2ccc3c(c2)OCO3)C(=O)CNC(C)c2ccccc2)C(C)c2ccccc2)C(N)=O)Cc2ccc(C)cc2)C(=O)CN(C(=O)CN(Cc2ccc3c(c2)OCO3)C(=O)CNC(C)c2ccccc2)C(C)c2ccccc2)cc1 (stereo not given) (I: H-[X3][Gly(N-piperonyl)][X3][N(4-MeOBn)Gly][N(4-MeBn)Gly]KKMK-NH2 / II: H-[X3][Gly(N-piperonyl)][X3][N(4-MeOBn)Gly][N(4-MeBn)Gly]KKM; amide I:9-II:C; configuration not given here) | Active
COc1ccc(CN(CC(=O)N(CCC(C)C)CC(=O)NC(CCCCN)C(=O)NC(CCCCN)C(=O)NC(CCSC)C(=O)NCCCCC(NC(=O)C(CCSC)NC(=O)C(CCCCN)NC(=O)C(CCCCN)NC(=O)CN(CCC(C)C)C(=O)CN(Cc2ccc(OC)cc2)C(=O)CN(C(=O)CN(Cc2ccc3c(c2)OCO3)C(=O)CNC(C)c2ccccc2)C(C)c2ccccc2)C(N)=O)C(=O)CN(C(=O)CN(Cc2ccc3c(c2)OCO3)C(=O)CNC(C)c2ccccc2)C(C)c2ccccc2)cc1 (stereo not given) (I: H-[X3][Gly(N-piperonyl)][X3][N(4-MeOBn)Gly][N(isopentyl)Gly]KKMK-NH2 / II: H-[X3][Gly(N-piperonyl)][X3][N(4-MeOBn)Gly][N(isopentyl)Gly]KKM; amide I:9-II:C; configuration not given here) | Active
COCCCN(CC(=O)NC(CCCCN)C(=O)NC(CCCCN)C(=O)NC(CCSC)C(=O)NCCCCC(NC(=O)C(CCSC)NC(=O)C(CCCCN)NC(=O)C(CCCCN)NC(=O)CN(CCCOC)C(=O)CN(Cc1ccc(OC)cc1)C(=O)CN(C(=O)CN(Cc1ccc2c(c1)OCO2)C(=O)CNC(C)c1ccccc1)C(C)c1ccccc1)C(N)=O)C(=O)CN(Cc1ccc(OC)cc1)C(=O)CN(C(=O)CN(Cc1ccc2c(c1)OCO2)C(=O)CNC(C)c1ccccc1)C(C)c1ccccc1 (stereo not given) (I: H-[X3][Gly(N-piperonyl)][X3][N(4-MeOBn)Gly][Gly(N-(CH2)3OMe)]KKMK-NH2 / II: H-[X3][Gly(N-piperonyl)][X3][N(4-MeOBn)Gly][Gly(N-(CH2)3OMe)]KKM; amide I:9-II:C; configuration not given here) | Active
COc1ccc(CN(CC(=O)N(CC(=O)NC(CCCCN)C(=O)NC(CCCCN)C(=O)NC(CCSC)C(=O)NCCCCC(NC(=O)C(CCSC)NC(=O)C(CCCCN)NC(=O)C(CCCCN)NC(=O)CN(Cc2ccco2)C(=O)CN(Cc2ccc(OC)cc2)C(=O)CN(C(=O)CN(Cc2ccc3c(c2)OCO3)C(=O)CNC(C)c2ccccc2)C(C)c2ccccc2)C(N)=O)Cc2ccco2)C(=O)CN(C(=O)CN(Cc2ccc3c(c2)OCO3)C(=O)CNC(C)c2ccccc2)C(C)c2ccccc2)cc1 (stereo not given) (I: H-[X3][Gly(N-piperonyl)][X3][N(4-MeOBn)Gly][NFurfurylGly]KKMK-NH2 / II: H-[X3][Gly(N-piperonyl)][X3][N(4-MeOBn)Gly][NFurfurylGly]KKM; amide I:9-II:C; configuration not given here) | Active
